ChEMBL document CHEMBL2010649, “Metacridamides A and B, macrocycles from conidia of the entomopathogenic fungus Metarhizium acridum” (J Nat Prod, 2012)
The source made the active and inactive calls. The calls are words filed in the database; no cut-off is given here.

Assays:
Bacillus cereus = test: Antimicrobial activity against Bacillus cereus at 100 ug/disk measured every 24 hrs for 4 days by disk diffusion assay; assay type: functional, organism-based
Method in brief: (§1)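 Bacteria grown on nutrient agar. Plates spread with 0.6 mL of a 24 h nutrient-broth culture and dried 1 h. Sample applied in 10 μL MeOH to 7-mm paper disks, air-dried 1 h, placed on plates. Zones of inhibition read every 24 h for 4 days. Tetracycline 10 μg/disk positive control; MeOH 10 μL/disk negative control.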

Aedes aegypti = test: Insecticidal activity against Aedes aegypti larvae at 100 ug/ml; assay type: functional, organism-based
Caco-2 [1] = test: Cytotoxicity against human Caco2 cells after 72 hrs by XTT assay; assay type: functional, cell-based; conditions: Caco-2, 72 h
Method in brief: (§2)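 Cell viability measured by XTT cell proliferation kit (XTT Cell Proliferation Kit II) on Caco-2, MCF-7 and HepG2/C3A lines; IC50 values derived.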

MCF7 [2] = test: Cytotoxicity against human MCF7 cells after 72 hrs by XTT assay; assay type: functional, cell-based; conditions: MCF7, 72 h; method in brief: as §2
Escherichia coli = test: Antimicrobial activity against Escherichia coli at 100 ug/disk measured every 24 hrs for 4 days by disk diffusion assay; assay type: functional, organism-based; method in brief: as §1
Beauveria bassiana = test: Antimicrobial activity against Beauveria bassiana ARSF 8354 at 100 ug/disk measured every 24 hrs for 4 days by disk diffusion assay; assay type: functional
Method in brief: as §1, with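 “Fungi” for “Bacteria”, “potato dextrose” for “nutrient”, “conidial suspension (ca. 1×10^6 conidia/mL H₂O)” for “of a 24 h nutrient-broth culture”, “Filipin” for “Tetracycline”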

Botrytis cinerea = test: Antimicrobial activity against Botrytis cinerea at 100 ug/disk measured every 24 hrs for 4 days by disk diffusion assay; assay type: functional, organism-based
Method in brief: as §1, with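 “Fungi” for “Bacteria”, “potato dextrose” for “nutrient”, “conidial suspension (ca. 1×10^6 conidia/mL H₂O)” for “of a 24 h nutrient-broth culture”, “Filipin” for “Tetracycline”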

Colletotrichum acutatum = test: Antimicrobial activity against Colletotrichum acutatum at 100 ug/disk measured every 24 hrs for 4 days by disk diffusion assay; assay type: functional, organism-based
Method in brief: as §1, with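 “Fungi” for “Bacteria”, “potato dextrose” for “nutrient”, “conidial suspension (ca. 1×10^6 conidia/mL H₂O)” for “of a 24 h nutrient-broth culture”, “Filipin” for “Tetracycline”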

Drosophila melanogaster = test: Insecticidal activity against Drosophila melanogaster at 100 ug; assay type: functional, organism-based
[3] = Cytotoxicity against human HepG2/C3A cells after 72 hrs by XTT assay; assay type: functional, cell-based; method in brief: as §2
MCF7 [4] = test: Cytotoxicity against human MCF7 cells at 100 uM after 72 hrs by XTT assay; assay type: functional, cell-based
Caco-2 [5] = test: Cytotoxicity against human Caco2 cells at 100 uM after 72 hrs by XTT assay; assay type: functional, cell-based

Structure (SMILES) | inhibition zone (IZ) (Bacillus cereus) | Activity (Aedes aegypti) | IC50 (Caco-2 [1]) | IC50 (MCF7 [2]) | inhibition zone (IZ) (Escherichia coli) | inhibition zone (IZ) (Beauveria bassiana) | inhibition zone (IZ) (Botrytis cinerea) | inhibition zone (IZ) (Colletotrichum acutatum) | Activity (Drosophila melanogaster) | IC50 [3] | Activity (MCF7 [4]) | Activity (Caco-2 [5])
CC[C@H](C)C[C@H](C)[C@H]1OC(=O)[C@H](Cc2ccccc2)NC(=O)/C(C)=C/[C@H](C)[C@@H](O)/C(C)=C/[C@H](C)[C@H](OC(C)=O)/C(C)=C/[C@@H]1C [METACRIDAMIDE A] | inactive | inactive | 6.2 µM | 11 µM | inactive | inactive | inactive | inactive | inactive | 10.8 µM | – | –
CC[C@H](C)C[C@H](C)[C@H]1OC(=O)[C@H](Cc2ccccc2)NC(=O)/C(C)=C/[C@H](C)[C@@H](O)/C(C)=C/[C@H](C)[C@H](O)/C(C)=C\[C@@H]1C [METACRIDAMIDE B] | – | – | – | – | – | – | – | – | – | 18.2 µM | inactive | inactive
